ChEMBL document CHEMBL4043201, “Conjugates of 18β-glycyrrhetinic acid derivatives with 3-(1H-benzo[d]imidazol-2-yl)propanoic acid as Pin1 inhibitors displaying anti-prostate cancer ability” (Bioorg Med Chem, 2017)

Columns and labels:
[1] = target: T1, Peptidyl-prolyl cis-trans isomerase NIMA-interacting 1 (Homo sapiens, UniProt Q13526); assay: Inhibition of Pin1 (unknown origin) assessed as reduction in peptidyl-prolyl isomerase activity at 10 uM incubated for 30 mins using Suc-Ala-Glu-cis-Pro-Phe-4-nitroanilide substrate by protease coupled assay
T1 sequence (Q13526 whole entry): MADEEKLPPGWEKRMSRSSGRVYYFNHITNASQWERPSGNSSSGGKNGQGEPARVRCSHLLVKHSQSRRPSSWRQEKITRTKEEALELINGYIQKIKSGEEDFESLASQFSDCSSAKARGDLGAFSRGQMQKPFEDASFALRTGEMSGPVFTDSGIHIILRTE
Outline: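 Commercial Pin1 in 35 mM HEPES pH 7.8 was pre-equilibrated with compound (DMSO solutions) for 30 min at 10 °C. Ice-cold chymotrypsin (stock 60 mg/mL in 0.001 M HCl) was added, then Suc-Ala-Glu-cis-Pro-Phe-4-nitroanilide in 0.47 mol/L LiCl/trifluoroethanol was added to start the reaction. Absorbance at 390 nm was monitored for 90 s at 10 °C.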

[2] = test system: PC-3; assay: Antiproliferative activity against human PC3 cells assessed as inhibition of cell growth incubated for 96 hrs by MTT assay; type: functional; conditions: PC-3, 96 h
Outline: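 PC-3 cells grown in RPMI1640 with 10% heat-inactivated FBS, seeded at 2×10^4 cells/well and kept 24 h at 37 °C in 5% CO2. Compounds were then added at various concentrations for 96 h. MTT (2 mg/mL) was added for a further 4 h, cells dissolved in DMSO, and A570 read. Growth was treated/untreated cell number, with GI50 calculated from inhibition ratios. Mean of three independent runs.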

[3] = test system: LNCaP; assay: Antiproliferative activity against human LNCAP cells assessed as inhibition of cell growth incubated for 96 hrs by MTT assay; type: functional
Outline: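 MTT growth assay. Cells seeded at 2×10^4 per well and held 24 h at 37 °C under 5% CO2 before compound was added at a range of concentrations. Exposure lasted 96 h, then 2 mg/mL MTT was added for 4 h. Cells were dissolved in DMSO and absorbance read at 570 nm. Growth was taken as treated/untreated cell number. GI50 was derived from the inhibition ratios. Three independent experiments, mean reported.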

[4] = target: T1, Peptidyl-prolyl cis-trans isomerase NIMA-interacting 1; assay: Inhibition of Pin1 (unknown origin) assessed as reduction in peptidyl-prolyl isomerase activity incubated for 30 mins using Suc-Ala-Glu-cis-Pro-Phe-4-nitroanilide substrate by protease coupled assay
[5] = target: T1, Peptidyl-prolyl cis-trans isomerase NIMA-interacting 1; assay: Inhibition of Pin1 in human PC3 cells assessed as reduction in Cyclin D1 protein level at 10 to 30 uM incubated for 24 hrs by Western blot method; type: cell-based
Outline: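 PC-3 cells were treated 24 h with compound at 10, 20 or 30 μM, with DMSO as control. Cells were lysed in RIPA buffer with protease inhibitors, and 40 μg protein was run on 10% SDS-PAGE and blotted to nitrocellulose. Ponceau S was used as a loading check. Membranes were blocked in 5% milk and probed overnight at 4 °C with anti-cyclin D1 and β-actin, with secondary antibody 1 h at 37 °C. ECL detection.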

Compound | inhibition [1] | GI50 [2] | GI50 [3] | IC50 [4] | inhibition [5]
CC1(C)[C@@H](O)CC[C@]2(C)[C@H]3CC=C4[C@@H]5C[C@@](C)(C(=O)OCCn6c(CCC(=O)O)nc7ccccc76)CC[C@]5(C)CC[C@@]4(C)[C@]3(C)CC[C@@H]12 | 54% | > 50 µM | > 50 µM |  | 
CC(=O)O[C@H]1CC[C@]2(C)[C@H]3C(=O)C=C4[C@@H]5C[C@@](C)(C(=O)OCCCn6c(CCC(=O)O)nc7ccccc76)CC[C@]5(C)CC[C@@]4(C)[C@]3(C)CC[C@H]2C1(C)C | 100% | 11.8 µM | 15.5 µM | 1.33 µM | 
CC1(C)C(=O)CC[C@]2(C)[C@H]3C(=O)C=C4[C@@H]5C[C@@](C)(C(=O)OCCCn6c(CCC(=O)O)nc7ccccc76)CC[C@]5(C)CC[C@@]4(C)[C@]3(C)CC[C@@H]12 | 77% | 35.6 µM | 29.3 µM |  | 
COC(=O)[C@@]1(C)CC[C@]2(C)CC[C@]3(C)C(=CC(=O)[C@@H]4[C@@]5(C)CC[C@H](OC(=O)CCn6c(CCC(=O)O)nc7ccccc76)C(C)(C)[C@@H]5CC[C@]43C)[C@@H]2C1 | 88% | 16.1 µM | 26.6 µM |  | 
CC(=O)O[C@H]1CC[C@]2(C)[C@H]3C(=O)C=C4[C@@H]5C[C@@](C)(C(=O)OCCn6c(CCC(=O)O)nc7ccccc76)CC[C@]5(C)CC[C@@]4(C)[C@]3(C)CC[C@H]2C1(C)C | 100% | 27.4 µM | 24.4 µM | 1.06 µM | 
CC(=O)O[C@H]1CC[C@]2(C)[C@H]3C(=O)C=C4[C@@H]5C[C@@](C)(C(=O)NCCn6c(CCC(=O)O)nc7ccccc76)CC[C@]5(C)CC[C@@]4(C)[C@]3(C)CC[C@H]2C1(C)C | 27% | > 50 µM | > 50 µM | > 10 µM | 
CC1(C)[C@@H](O)CC[C@]2(C)[C@H]3C(=O)C=C4[C@@H]5C[C@@](C)(C(=O)OCCCn6c(CCC(=O)O)nc7ccccc76)CC[C@]5(C)CC[C@@]4(C)[C@]3(C)CC[C@@H]12 | 40% | > 50 µM | > 50 µM | > 10 µM | 
CC1(C)C(=O)CC[C@]2(C)[C@H]3CC=C4[C@@H]5C[C@@](C)(C(=O)OCCn6c(CCC(=O)O)nc7ccccc76)CC[C@]5(C)CC[C@@]4(C)[C@]3(C)CC[C@@H]12 | 69% | 18.4 µM | 25.8 µM |  | 
CC1(C)C(=O)CC[C@]2(C)[C@H]3CC=C4[C@@H]5C[C@@](C)(C(=O)OCCCn6c(CCC(=O)O)nc7ccccc76)CC[C@]5(C)CC[C@@]4(C)[C@]3(C)CC[C@@H]12 | 98% | 13 µM | 19.7 µM | 3.8 µM | 
CC1(C)[C@@H](O)CC[C@]2(C)[C@H]3CC=C4[C@@H]5C[C@@](C)(C(=O)OCCCn6c(CCC(=O)O)nc7ccccc76)CC[C@]5(C)CC[C@@]4(C)[C@]3(C)CC[C@@H]12 | 100% | 25.6 µM | 42.7 µM | 2.82 µM | 
CC1(C)C(=O)CC[C@]2(C)[C@H]3C(=O)C=C4[C@@H]5C[C@@](C)(C(=O)NCCCn6c(CCC(=O)O)nc7ccccc76)CC[C@]5(C)CC[C@@]4(C)[C@]3(C)CC[C@@H]12 | 28% | > 50 µM | > 50 µM | > 10 µM | 
O=C1C=CC(=O)c2c(O)cccc21 [JUGLONE] | 44% | 4.77 µM |  | 10.8 µM | 
CC(=O)O[C@H]1CC[C@]2(C)[C@H]3C(=O)C=C4[C@@H]5C[C@@](C)(C(=O)NCCCn6c(CCC(=O)O)nc7ccccc76)CC[C@]5(C)CC[C@@]4(C)[C@]3(C)CC[C@H]2C1(C)C | 50% | > 50 µM | > 50 µM |  | 
CC1(C)[C@@H](O)CC[C@]2(C)[C@H]3C(=O)C=C4[C@@H]5C[C@@](C)(C(=O)O)CC[C@]5(C)CC[C@@]4(C)[C@]3(C)CC[C@@H]12 [ENOXOLONE] | 34% | 95.7 µM |  | > 10 µM | 
CC1(C)C(=O)CC[C@]2(C)[C@H]3C(=O)C=C4[C@@H]5C[C@@](C)(C(=O)NCCn6c(CCC(=O)O)nc7ccccc76)CC[C@]5(C)CC[C@@]4(C)[C@]3(C)CC[C@@H]12 | 38% | > 50 µM | > 50 µM | > 10 µM | 
CC(=O)O[C@H]1CC[C@]2(C)[C@H]3CC=C4[C@@H]5C[C@@](C)(C(=O)OCCn6c(CCC(=O)O)nc7ccccc76)CC[C@]5(C)CC[C@@]4(C)[C@]3(C)CC[C@H]2C1(C)C | 94% | 10.9 µM | 13.3 µM | 4.79 µM | 
COC(=O)[C@@]1(C)CC[C@]2(C)CC[C@]3(C)C(=CC(=O)[C@@H]4[C@@]5(C)CC[C@H](OC(=O)Cn6c(CCC(=O)O)nc7ccccc76)C(C)(C)[C@@H]5CC[C@]43C)[C@@H]2C1 | 100% | 7.8 µM | 13.2 µM | 1.07 µM | Dose-dependent effect
CC1(C)[C@@H](O)CC[C@]2(C)[C@H]3C(=O)C=C4[C@@H]5C[C@@](C)(C(=O)OCCn6c(CCC(=O)O)nc7ccccc76)CC[C@]5(C)CC[C@@]4(C)[C@]3(C)CC[C@@H]12 | 60% | > 50 µM | > 50 µM |  | 
CC1(C)C(=O)CC[C@]2(C)[C@H]3C(=O)C=C4[C@@H]5C[C@@](C)(C(=O)OCCn6c(CCC(=O)O)nc7ccccc76)CC[C@]5(C)CC[C@@]4(C)[C@]3(C)CC[C@@H]12 | 63% | 39.9 µM | 48.9 µM |  | 
O=C(O)CCc1nc2ccccc2[nH]1 [PROCODAZOLE] | 23% | > 50 µM | > 50 µM |  | 
